One test concerns the target T1, Dihydrofolate reductase (Bos taurus, UniProt P00376).
T1 sequence (P00376 whole entry): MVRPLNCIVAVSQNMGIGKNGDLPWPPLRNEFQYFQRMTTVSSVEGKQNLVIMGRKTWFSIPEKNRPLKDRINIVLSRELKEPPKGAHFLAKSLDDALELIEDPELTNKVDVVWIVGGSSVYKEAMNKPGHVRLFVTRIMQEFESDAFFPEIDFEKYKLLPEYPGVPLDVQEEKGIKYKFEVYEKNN
Put plainly: Inhibition of bovine liver DHFR measured for every 1 min of 10 mins.

Test [1] concerns the target Dihydrofolate reductase (Bos taurus) (UniProt P00376). Nature of the test: Ratio of MTX IC50 to compound IC50 for bovine liver DHFR. Put shortly: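 Bovine liver DHFR in Tris buffer pH 7.5, with dihydrofolate substrate. Final working levels were 0.29 g/l NADPH and 15 U/l DHFR. Absorbance was read at 340 nm at room temperature in kinetic mode every 1 min for 10 min. ΔA/min was taken relative to DMSO control to give % inhibition versus log concentration, from which the IC50 was derived. Methotrexate was the reference.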

This note sets out measurements from ChEMBL document CHEMBL3112482, “Nonclassical antifolates, part 5. Benzodiazepine analogs as a new class of DHFR inhibitors: synthesis, antitumor testing and molecular modeling study” (Eur J Med Chem, 2014).

One may read the IC50 as the concentration at which inhibition is half-maximal. Higher therefore signals weaker potency in that assay.

At Dihydrofolate reductase, `COc1ccc(/C=C2\CCCC3=C(c4ccc(OC)c(OC)c4)Nc4cc(C)c(C)cc4N=C32)cc1OC` gave an IC50 of 4 nM. Also, the Ratio IC50 in test [1] is 20.
